# From ChEMBL document CHEMBL1145310, “Isothiazolopyrimidines and isoxazolopyrimidines as novel multi-targeted inhibitors of receptor tyrosine kinases” (Bioorg Med Chem Lett, 2006)
# Columns and labels:
# [1] = Half life in mouse at 3 mg/kg, iv; type: ADME, organism-based; parameters: dose 3 mg/kg, route intravenous; settings: in vivo
# Procedure, shortened: (§1)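 Mouse pharmacokinetics: single intravenous dose of 3 mg/kg and single oral dose of 10 mg/kg. Half-life, volume of distribution at steady state, clearance, oral bioavailability and oral AUC were determined.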
# [2] = AUC in mouse at 10 mg/kg, po; type: ADME, organism-based; parameters: dose 10 mg/kg, route oral; settings: plasma; procedure, shortened: as §1
# [3] = Oral bioavailability in mouse at 10 mg/kg, po; settings: in vivo
# [4] = target: Vascular endothelial growth factor receptor 2 (Homo sapiens, UniProt P35968); assay: Inhibition of KDR
# Angiopoietin-1 receptor = Angiopoietin-1 receptor (Homo sapiens, UniProt Q02763); assay: Inhibition of TIE2
# Procedure, shortened: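 Kinase enzymatic assays run separately for each target. Each IC50 came from seven inhibitor concentrations, with every assay point determined in duplicate.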
# [5] = target: Vascular endothelial growth factor receptor 1 (Homo sapiens, UniProt P17948); assay: Inhibition of FLT1
# [6] = target: Mast/stem cell growth factor receptor Kit (Homo sapiens, UniProt P10721); assay: Inhibition of CKIT
# [7] = target: Vascular endothelial growth factor receptor 3 (Homo sapiens, UniProt P35916); assay: Inhibition of FLT4
# [8] = Volume of distribution in mouse at 3 mg/kg, iv; type: ADME, organism-based; parameters: dose 3 mg/kg, route intravenous; settings: in vivo, read-out: Vdss
# [9] = Clearance in mouse at 3 mg/kg, iv; type: ADME, organism-based; parameters: dose 3 mg/kg, route intravenous; settings: in vivo
# Chain of Vascular endothelial growth factor receptor 3 (P35916 whole entry): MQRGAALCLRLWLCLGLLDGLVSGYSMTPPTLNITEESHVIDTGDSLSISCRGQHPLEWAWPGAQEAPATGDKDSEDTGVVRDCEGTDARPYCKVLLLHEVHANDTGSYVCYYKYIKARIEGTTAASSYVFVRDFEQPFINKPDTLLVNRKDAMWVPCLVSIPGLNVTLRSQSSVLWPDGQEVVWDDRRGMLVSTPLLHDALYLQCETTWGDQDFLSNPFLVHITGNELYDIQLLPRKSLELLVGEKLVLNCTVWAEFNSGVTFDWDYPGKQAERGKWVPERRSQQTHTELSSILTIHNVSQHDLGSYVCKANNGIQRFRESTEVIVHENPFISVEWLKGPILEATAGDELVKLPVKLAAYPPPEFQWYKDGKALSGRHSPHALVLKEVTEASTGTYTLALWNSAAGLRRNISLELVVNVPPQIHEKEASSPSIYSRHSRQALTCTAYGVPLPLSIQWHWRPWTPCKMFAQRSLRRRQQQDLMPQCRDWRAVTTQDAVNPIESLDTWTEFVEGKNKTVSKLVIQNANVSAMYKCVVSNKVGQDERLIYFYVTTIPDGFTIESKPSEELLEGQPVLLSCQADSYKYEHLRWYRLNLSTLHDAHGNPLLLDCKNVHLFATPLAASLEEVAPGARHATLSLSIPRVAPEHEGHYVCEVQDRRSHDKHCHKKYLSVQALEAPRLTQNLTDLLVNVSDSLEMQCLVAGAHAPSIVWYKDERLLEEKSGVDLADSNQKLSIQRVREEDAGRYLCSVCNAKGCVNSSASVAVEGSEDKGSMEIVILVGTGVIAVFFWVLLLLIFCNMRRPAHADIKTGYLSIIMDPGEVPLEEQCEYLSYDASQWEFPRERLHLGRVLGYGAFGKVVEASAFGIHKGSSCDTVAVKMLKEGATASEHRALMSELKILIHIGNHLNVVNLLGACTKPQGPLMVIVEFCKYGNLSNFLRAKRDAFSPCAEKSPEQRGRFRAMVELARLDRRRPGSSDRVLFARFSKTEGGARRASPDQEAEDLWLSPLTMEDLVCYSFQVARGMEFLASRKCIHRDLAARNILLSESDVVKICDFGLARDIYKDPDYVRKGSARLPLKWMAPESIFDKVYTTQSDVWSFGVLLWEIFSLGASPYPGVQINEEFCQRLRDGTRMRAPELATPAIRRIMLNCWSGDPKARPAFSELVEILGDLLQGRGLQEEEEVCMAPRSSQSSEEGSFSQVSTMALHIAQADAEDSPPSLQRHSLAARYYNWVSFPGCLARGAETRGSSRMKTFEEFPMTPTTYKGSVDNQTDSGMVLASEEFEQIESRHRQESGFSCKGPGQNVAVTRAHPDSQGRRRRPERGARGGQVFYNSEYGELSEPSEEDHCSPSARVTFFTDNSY
# Chain of Vascular endothelial growth factor receptor 2 (P35968 whole entry): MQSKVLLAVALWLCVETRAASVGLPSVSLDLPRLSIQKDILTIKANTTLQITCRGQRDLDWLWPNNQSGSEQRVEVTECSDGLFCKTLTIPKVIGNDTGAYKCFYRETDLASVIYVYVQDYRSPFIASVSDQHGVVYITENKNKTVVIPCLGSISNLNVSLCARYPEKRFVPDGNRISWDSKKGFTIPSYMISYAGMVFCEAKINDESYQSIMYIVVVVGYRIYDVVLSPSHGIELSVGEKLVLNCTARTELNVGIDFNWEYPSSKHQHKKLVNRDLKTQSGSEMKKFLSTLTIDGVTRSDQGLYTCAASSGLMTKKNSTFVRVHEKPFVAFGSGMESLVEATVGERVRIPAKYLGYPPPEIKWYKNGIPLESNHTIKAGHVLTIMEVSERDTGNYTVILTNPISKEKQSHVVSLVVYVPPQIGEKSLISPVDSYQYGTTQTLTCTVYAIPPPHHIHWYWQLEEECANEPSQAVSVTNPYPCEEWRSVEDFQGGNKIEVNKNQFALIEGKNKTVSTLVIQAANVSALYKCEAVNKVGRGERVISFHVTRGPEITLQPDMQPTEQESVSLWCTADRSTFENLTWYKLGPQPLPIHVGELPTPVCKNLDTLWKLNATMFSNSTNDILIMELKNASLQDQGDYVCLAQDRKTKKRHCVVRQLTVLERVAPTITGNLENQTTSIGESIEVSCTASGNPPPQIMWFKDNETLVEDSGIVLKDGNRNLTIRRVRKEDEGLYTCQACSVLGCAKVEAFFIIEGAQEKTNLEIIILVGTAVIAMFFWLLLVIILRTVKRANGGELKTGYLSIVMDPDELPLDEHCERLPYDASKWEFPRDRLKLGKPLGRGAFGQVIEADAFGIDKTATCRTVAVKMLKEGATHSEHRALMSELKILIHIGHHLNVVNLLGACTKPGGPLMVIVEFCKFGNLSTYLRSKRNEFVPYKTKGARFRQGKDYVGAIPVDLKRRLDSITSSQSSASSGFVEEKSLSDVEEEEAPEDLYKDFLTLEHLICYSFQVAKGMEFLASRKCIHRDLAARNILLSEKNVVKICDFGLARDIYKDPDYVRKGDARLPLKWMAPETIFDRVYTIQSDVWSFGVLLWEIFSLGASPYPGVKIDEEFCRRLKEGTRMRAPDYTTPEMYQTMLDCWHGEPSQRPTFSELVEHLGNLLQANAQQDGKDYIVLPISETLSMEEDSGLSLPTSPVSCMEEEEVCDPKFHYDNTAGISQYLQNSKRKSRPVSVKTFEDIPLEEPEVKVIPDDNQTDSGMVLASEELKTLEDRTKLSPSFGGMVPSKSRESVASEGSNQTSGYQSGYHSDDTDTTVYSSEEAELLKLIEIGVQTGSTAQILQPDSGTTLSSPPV
# Chain of Vascular endothelial growth factor receptor 1 (P17948 whole entry): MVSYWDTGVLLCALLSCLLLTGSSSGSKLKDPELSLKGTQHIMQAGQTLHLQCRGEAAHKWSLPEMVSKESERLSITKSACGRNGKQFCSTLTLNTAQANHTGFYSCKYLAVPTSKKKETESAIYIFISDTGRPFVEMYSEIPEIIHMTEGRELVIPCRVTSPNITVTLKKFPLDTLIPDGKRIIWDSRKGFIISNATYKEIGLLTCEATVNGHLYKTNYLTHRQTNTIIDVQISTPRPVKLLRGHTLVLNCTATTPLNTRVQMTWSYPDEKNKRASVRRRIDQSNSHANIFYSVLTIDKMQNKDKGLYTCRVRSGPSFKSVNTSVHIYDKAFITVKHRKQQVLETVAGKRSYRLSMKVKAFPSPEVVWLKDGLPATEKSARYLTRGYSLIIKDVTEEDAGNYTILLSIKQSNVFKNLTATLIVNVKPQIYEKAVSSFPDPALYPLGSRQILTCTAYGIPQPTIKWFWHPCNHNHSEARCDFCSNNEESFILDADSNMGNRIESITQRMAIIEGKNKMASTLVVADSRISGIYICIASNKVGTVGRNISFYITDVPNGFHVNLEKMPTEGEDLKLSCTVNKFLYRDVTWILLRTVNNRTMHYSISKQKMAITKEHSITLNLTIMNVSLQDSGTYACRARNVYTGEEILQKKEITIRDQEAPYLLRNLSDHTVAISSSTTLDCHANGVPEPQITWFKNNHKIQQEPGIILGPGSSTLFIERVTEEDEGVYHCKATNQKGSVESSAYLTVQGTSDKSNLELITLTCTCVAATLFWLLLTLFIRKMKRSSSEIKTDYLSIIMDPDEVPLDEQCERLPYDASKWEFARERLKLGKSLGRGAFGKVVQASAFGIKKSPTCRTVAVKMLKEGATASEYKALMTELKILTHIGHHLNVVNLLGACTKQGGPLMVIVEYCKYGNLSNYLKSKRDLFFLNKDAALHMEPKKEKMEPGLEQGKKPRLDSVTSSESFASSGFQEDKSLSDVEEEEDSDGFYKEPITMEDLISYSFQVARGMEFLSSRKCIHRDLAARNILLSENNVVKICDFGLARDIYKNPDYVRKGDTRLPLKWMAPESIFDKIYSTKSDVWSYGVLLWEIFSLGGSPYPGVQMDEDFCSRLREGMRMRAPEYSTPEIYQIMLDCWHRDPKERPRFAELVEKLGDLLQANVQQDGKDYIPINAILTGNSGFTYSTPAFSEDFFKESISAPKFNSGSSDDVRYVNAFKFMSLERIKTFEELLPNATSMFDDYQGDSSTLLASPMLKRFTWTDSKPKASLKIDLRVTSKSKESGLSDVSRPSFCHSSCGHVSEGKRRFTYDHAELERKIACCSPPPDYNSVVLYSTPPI
# Chain of Mast/stem cell growth factor receptor Kit (P10721 whole entry): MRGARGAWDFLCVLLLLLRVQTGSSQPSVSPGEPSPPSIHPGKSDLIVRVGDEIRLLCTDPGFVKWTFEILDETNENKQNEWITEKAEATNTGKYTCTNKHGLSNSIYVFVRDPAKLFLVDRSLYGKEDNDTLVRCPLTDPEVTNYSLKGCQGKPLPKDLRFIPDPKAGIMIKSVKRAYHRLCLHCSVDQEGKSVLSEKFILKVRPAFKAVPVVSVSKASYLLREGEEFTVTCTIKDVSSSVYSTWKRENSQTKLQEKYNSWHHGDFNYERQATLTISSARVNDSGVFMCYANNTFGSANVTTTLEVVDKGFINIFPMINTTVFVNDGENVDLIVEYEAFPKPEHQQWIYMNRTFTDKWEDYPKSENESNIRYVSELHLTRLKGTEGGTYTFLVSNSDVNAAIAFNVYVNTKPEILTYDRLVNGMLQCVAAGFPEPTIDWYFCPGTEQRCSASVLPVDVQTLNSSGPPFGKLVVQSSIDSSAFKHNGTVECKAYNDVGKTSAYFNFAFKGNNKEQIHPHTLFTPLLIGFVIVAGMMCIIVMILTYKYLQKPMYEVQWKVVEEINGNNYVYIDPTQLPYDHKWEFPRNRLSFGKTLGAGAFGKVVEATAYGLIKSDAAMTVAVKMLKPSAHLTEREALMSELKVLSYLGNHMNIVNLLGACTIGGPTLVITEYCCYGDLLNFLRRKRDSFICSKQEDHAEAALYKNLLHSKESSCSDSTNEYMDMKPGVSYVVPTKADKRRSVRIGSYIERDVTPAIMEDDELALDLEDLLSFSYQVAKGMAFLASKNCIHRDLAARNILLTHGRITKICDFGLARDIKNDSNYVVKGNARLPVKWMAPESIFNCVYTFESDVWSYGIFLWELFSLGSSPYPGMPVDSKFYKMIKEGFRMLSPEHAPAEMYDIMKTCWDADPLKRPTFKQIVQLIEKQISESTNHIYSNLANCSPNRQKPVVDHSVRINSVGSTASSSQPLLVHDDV
SMILES,half-life [1],AUC [2],bioavailability [3],IC50 [4],IC50 (Angiopoietin-1 receptor),IC50 [5],IC50 [6],IC50 [7],Vd [8],clearance [9]
Cc1cccc(NC(=O)Nc2ccc(-c3csc4ncnc(N)c34)cc2)c1,42 min,14 µM·h,65%,–,–,–,–,–,–,–
Nc1ncnc2snc(-c3ccc(NC(=O)Nc4cccc(C(F)(F)F)c4)cc3)c12,–,–,–,–,28 nM,39 nM,18 nM,< 3 nM,–,–
Nc1ncnc2snc(-c3ccc(NC(=O)Nc4cc(C(F)(F)F)ccc4F)cc3)c12,–,–,–,–,22 nM,75 nM,28 nM,23 nM,–,–
Cc1ccc(F)c(NC(=O)Nc2ccc(-c3nsc4ncnc(N)c34)cc2)c1,12 min,2.7 µM·h,48%,–,19 nM,–,–,–,1.19 L/kg,75 mL/min/kg
Nc1ncnc2snc(-c3ccc([N+](=O)[O-])cc3)c12,–,–,–,> 50000 nM,–,–,–,–,–,–

# Second part, the compound after the results:
half-life [1],AUC [2],bioavailability [3],IC50 [4],IC50 (Angiopoietin-1 receptor),IC50 [5],IC50 [6],IC50 [7],Vd [8],clearance [9],SMILES
–,–,–,> 50000 nM,–,–,–,–,–,–,Nc1ncnc2onc(-c3ccc(NC(=O)c4ccccc4)cc3)c12
–,–,–,> 50000 nM,–,–,–,–,–,–,Cc1cc(C)c2oc(Nc3ccc(-c4noc5ncnc(N)c45)cc3)nc2c1
36 min,9.1 µM·h,56%,–,415 nM,79 nM,11 nM,4 nM,1.36 L/kg,26.7 mL/min/kg,Cc1cccc(NC(=O)Nc2ccc(-c3nsc4ncnc(N)c34)cc2)c1
